Bioassay records as filed in PubChem.
Rows were chosen to be rich in hits. Some 3.9% of all compounds tested hit in one or more screens of this group.
697 NFkB inh – inhibitors of PMA/ionomycin-induced NF-kB reporter, 697 cells, primary screen, B-cell NF-kB inhibitor project, cell-based, luminescence, uHTS; 697 B-cell NF-kB luciferase reporter, 16 h; AID 435022, 2010; 0.33% of 330,000 active; inhibition, % at 4 µM; in the data active = inhibition above about 35%
CHOP UPR activ – activators of apoptotic CHOP UPR arm, primary screen, cell-based, CHO-CHOP luciferase reporter, luminescence, uHTS; AID 449763, 2010; activation, % at 10 µM; UPR activation; percent of tunicamycin response over DMSO baseline; 0.34% of 330,000 active;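 active = at 10 µM dose, activation of 40% or more, normalized to positive control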;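 also: 100% = tunicamycin at 10 µg/mL and 0% = DMSO alone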
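measured by = luciferase luminescence | assay system = CHO-CHOP cells, stable luciferase reporter of PERK-eIF2a-CHOP signalling | amount = 500 reporter cells seeded per well | timing = 6 h compound exposure at 37 °C after overnight seeding | controls = positive tunicamycin 10 µg/mL, negative DMSO alone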
Gli-Sufu antag – Gli-Sufu pathway antagonists, primary screen, luciferase luminescence, Sufu-KO-LIGHT cells, uHTS. Sufu-KO-LIGHT fibroblasts, Gli luciferase reporter luminescence. inhibition, % at 5 µM. 0.74% of 340,000 active. AID 588413, 2011;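 active = inhibition above about 55%, limit read from the data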;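 also: 0% = DMSO-treated cells and 100% = wells with medium but no cells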
CHOP inh – inhibitors of CHOP promoter induction, primary screen, cell-based, unfolded protein response, luciferase reporter; CHO-K1 CHOP-promoter luciferase, tunicamycin-induced, 15-18 h; 3.8% of 220,000 active; inhibition, % at 10 µM;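 active = compounds that reduced the stress-induced luciferase reporter signal by more than about 70% of percent inhibition, limit read from the data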;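 also: 0% = tunicamycin plus vehicle and 100% = wells without tunicamycin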
Jurkat NFkB inh – inhibitors of induced NF-kB luciferase reporter, primary screen, TCR NF-kB activation inhibitor project, cell-based, luminescence, uHTS. inhibition, % at 4 µM. 0.53% of 330,000 active. Jurkat, PMA/ionomycin-induced NF-kB luciferase reporter; in the data active = inhibition above about 50%
XBP1 UPR activ – activators of adaptive XBP1 UPR arm, primary screen, cell-based, CHO-XBP1 luciferase reporter, luminescence, uHTS; IRE1-XBP1 UPR activation; percent of tunicamycin response, DMSO as zero; 0.33% of 330,000 active; activation, % at 20 µM; AID 463104, 2010;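 active = versus positive control, 20 µM dose yields 30% or more activation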;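 also: 100% = tunicamycin at 10 µg/mL and 0% = DMSO only wells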
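Material: CHO-XBP1 cells stably carrying IRE1-XBP1-driven luciferase reporter | Medium: F12 with 10% serum | Compound dosing: 20 µM single concentration, DMSO 1% | Incubation: Overnight seeding at 37 °C, 6 h compound treatment at 37 °C | Detection: Steady-Glo luminescence read | Read-out basis: % activation of reporter signal versus tunicamycin and DMSO controls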
The depositor's hits bear a star.

Screening Cc1ccc(S(=O)(=O)N2CCN(C(=O)c3c(C)nn(-c4ccccc4)c3Cl)CC2)cc1 returned 697 NFkB inh -26.0, CHOP UPR activ 0.4, Gli-Sufu antag 13.0, CHOP inh 34.7, Jurkat NFkB inh 10.7 and XBP1 UPR activ -1.5.
For CN(C)c1ccc(/C=N\Nc2nc(-c3ccccc3)cc(=O)[nH]2)cc1 the results were 697 NFkB inh -20.0, CHOP UPR activ 1.8, Gli-Sufu antag 21.4, CHOP inh 88.9*, Jurkat NFkB inh -8.2 and XBP1 UPR activ 0.5.
Screening O=C(O)CCc1nn2c3ccccc3n(CC(=O)O)c2nc1=O returned 697 NFkB inh 11.3, CHOP UPR activ 4.2, Gli-Sufu antag -1.6, CHOP inh 37.7, Jurkat NFkB inh 8.4 and XBP1 UPR activ -3.3.
Screening CC(=O)Nc1ccc(NC(=O)CCCn2cnc3ccccc3c2=O)cc1 returned 697 NFkB inh -6.0, CHOP UPR activ 0.8, Gli-Sufu antag 4.4, Jurkat NFkB inh 1.1 and XBP1 UPR activ -0.1.
`O=Cc1c(-c2ccccc2)cc2oc3ccccc3cc1-2` gave 697 NFkB inh -231.2, CHOP UPR activ 1.8, Gli-Sufu antag -68.1, Jurkat NFkB inh -99.1 and XBP1 UPR activ -2.9.
Screening CCCCN(C(=O)c1ccco1)c1nnc(-c2cc(OC)c(OC)c(OC)c2)s1 returned 697 NFkB inh 21.4, CHOP UPR activ 0.7, Gli-Sufu antag 7.2, CHOP inh 72.6*, Jurkat NFkB inh -6.1 and XBP1 UPR activ 1.0.
`COc1ccc(-c2cc(C(=O)N3CC4(C)CC3CC(C)(C)C4)no2)cc1OC` (centres undefined) gave 697 NFkB inh -26.3, CHOP UPR activ 0.2, Gli-Sufu antag 17.0, CHOP inh 73.1*, Jurkat NFkB inh -11.8 and XBP1 UPR activ -1.2.
Cc1cccc(N2CCN(C(=O)C3CCN(S(=O)(=O)c4cccc5cccnc45)CC3)CC2C)c1 (centres undefined) was read as 697 NFkB inh 8.1, CHOP UPR activ 3.8, Gli-Sufu antag -0.1, CHOP inh 28.4, Jurkat NFkB inh 0.4 and XBP1 UPR activ 0.5.
`NC(=O)C1CCN(C(=O)COc2ccc3ccc(=O)oc3c2)CC1` gave 697 NFkB inh 7.4, CHOP UPR activ 0.2, Gli-Sufu antag -0.9, Jurkat NFkB inh 17.1 and XBP1 UPR activ -1.6.
For FC(F)(F)c1cc(-c2ccco2)nc(-n2cnc3ccccc32)n1 the results were 697 NFkB inh -4.7, CHOP UPR activ 0.9, Gli-Sufu antag 16.4, CHOP inh -10.7, Jurkat NFkB inh -8.2 and XBP1 UPR activ 10.5.
`C/C(Cl)=C\Cn1c(O)c(N=NC(N)=S)c2ccccc21` gave 697 NFkB inh 11.1, CHOP UPR activ 1.1, Gli-Sufu antag 31.2, CHOP inh -22.1, Jurkat NFkB inh 8.5 and XBP1 UPR activ 6.5.
Screening Cc1ccc(/C=N/Nc2ccnc3cc(Cl)ccc23)c(C)c1 returned 697 NFkB inh -21.0, CHOP UPR activ 25.6, Gli-Sufu antag 60.1*, CHOP inh 104.8*, Jurkat NFkB inh 16.8 and XBP1 UPR activ 22.1.
For COc1cccc2cc(C(=O)c3ccccc3)oc12 the results were 697 NFkB inh -47.6, CHOP UPR activ 3.5, Gli-Sufu antag -5.9, CHOP inh -7.5, Jurkat NFkB inh -57.1 and XBP1 UPR activ 8.4.
Screening CCOC(=O)C1=C(CSc2nc3ccccc3s2)NC(=O)NC1c1cccc([N+](=O)[O-])c1 (centres undefined) returned 697 NFkB inh -2.5, CHOP UPR activ -2.3, Gli-Sufu antag -4.8, CHOP inh 78.0*, Jurkat NFkB inh -0.1 and XBP1 UPR activ -4.9.
Cc1ccc(NC(=O)/C=C/c2ccc([N+](=O)[O-])s2)cc1 was read as 697 NFkB inh 19.9, CHOP UPR activ -1.2, Gli-Sufu antag 17.8, CHOP inh 24.3, Jurkat NFkB inh 6.4 and XBP1 UPR activ -0.4.
`COc1cc(C(=O)OCC(=O)Nc2c(F)cccc2F)cc(OC)c1C` gave 697 NFkB inh 12.3, CHOP UPR activ -1.3, Gli-Sufu antag -0.4, CHOP inh 93.7*, Jurkat NFkB inh -7.4 and XBP1 UPR activ -4.2.
`COc1ccc(CCC(=O)OCC(=O)Nc2ccccc2)cc1` gave 697 NFkB inh 6.3, CHOP UPR activ 16.8, Gli-Sufu antag 26.9, Jurkat NFkB inh -8.2 and XBP1 UPR activ 7.2.
Screening Cc1cccc(Nc2nc(NCc3ccco3)nc(N)c2[N+](=O)[O-])c1 returned 697 NFkB inh 7.3, CHOP UPR activ 0.8, Gli-Sufu antag 29.4, CHOP inh 18.3, Jurkat NFkB inh 10.5 and XBP1 UPR activ 11.0.
`N#Cc1c(N)nc2c(c1-c1ccncc1)CCCCC2` gave 697 NFkB inh 9.0, CHOP UPR activ -1.7, Gli-Sufu antag 1.4, CHOP inh -1.4, Jurkat NFkB inh 12.2 and XBP1 UPR activ 2.1.
For CC(/C=N/NC(=O)NC1CCCCC1)=C\c1ccccc1 the results were 697 NFkB inh -19.7, CHOP UPR activ 1.2, Gli-Sufu antag -62.9, CHOP inh 85.8*, Jurkat NFkB inh -15.6 and XBP1 UPR activ 2.7.
`CCOC(=O)C1=C(CN2CCC(C)CC2)NC(=O)NC1c1ccc(Cl)cc1` (centres undefined) gave 697 NFkB inh -6.4, CHOP UPR activ -2.6, Gli-Sufu antag 4.8, CHOP inh 87.4*, Jurkat NFkB inh -3.0 and XBP1 UPR activ -3.4.
CCN1C(=O)CSC1=NC1C2CC3CC(C2)CC1C3 (centres undefined) was read as 697 NFkB inh 8.9, CHOP UPR activ -2.6, Gli-Sufu antag 11.6, CHOP inh 75.9*, Jurkat NFkB inh 13.7 and XBP1 UPR activ -2.0.
O=C(Nc1ccc(S(=O)(=O)NCc2ccccc2)cc1)Nc1ccc2c(c1)OCO2 was read as 697 NFkB inh -29.1, CHOP UPR activ 2.0, Gli-Sufu antag -16.3, CHOP inh 84.2*, Jurkat NFkB inh -26.4 and XBP1 UPR activ -0.3.
O=[N+]([O-])c1ccc(CSc2nc3ccccc3o2)cc1 was read as 697 NFkB inh -228.7, CHOP UPR activ 1.4, Gli-Sufu antag -91.2, CHOP inh 84.2*, Jurkat NFkB inh -149.9 and XBP1 UPR activ 2.5.
Screening CCCNS(=O)(=O)c1ccc(Oc2ncc(C(F)(F)F)cc2Cl)cc1 returned 697 NFkB inh -3.4, CHOP UPR activ -0.1, Gli-Sufu antag -14.2, CHOP inh 74.3*, Jurkat NFkB inh 20.5 and XBP1 UPR activ 4.3.
Screening Oc1ccccc1-c1cc(C(F)(F)F)nc(-c2ccccc2)n1 returned 697 NFkB inh -17.1, CHOP UPR activ -1.8, Gli-Sufu antag 0.9, CHOP inh 72.6*, Jurkat NFkB inh 6.1 and XBP1 UPR activ -1.7.
For COc1ccc(N(CC(=O)NC2CCCC2)C(=O)c2ccc(C)s2)c(OC)c1 the results were 697 NFkB inh -18.3, CHOP UPR activ -1.3, Gli-Sufu antag 38.8, Jurkat NFkB inh 0.7 and XBP1 UPR activ -2.4.
